Key:
[1] = target: T1, Serine/threonine-protein kinase B-raf (Homo sapiens, UniProt P15056, V600E); assay: Inhibition of B-Raf V600E mutant
[2] = target: T1, Serine/threonine-protein kinase B-raf; assay: Inhibition of B-Raf V600E mutant in human SK-MEL-28 cells assessed as reduction of ERK phosphorylation after 1 hr; format: cell-based
Method in brief: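 SKMEL28 cells (EMEM + 10% FBS) plated at 20,000 cells/well; 10-point dilution 20 µM to 0.001 µM, final DMSO 0.2%, 1 h. Fixed in 3.7% formaldehyde, permeabilized with 0.1% Triton X-100. Anti-ERK and anti-phospho-ERK primaries overnight at 4 °C, IR-dye secondaries 1 h, in-cell western on LiCor Odyssey. % inhibition of ERK phosphorylation vs control; IC50 by 4-parameter fit; means of 2–5 experiments.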

SK-MEL-28 = assay: Antiproliferative activity against human SK-MEL-28 cells expressing B-Raf V600E mutant after 3 days by CellTiter-Glo assay; format: functional, cell-based
Method in brief: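 SKMEL28 melanoma cells grown in EMEM + 10% FBS, 1% pen-strep, 1% sodium pyruvate, 37 °C, humidified 5% CO2; plated 500 cells/well. 10-point dilution 20 µM down to 0.001 µM, final DMSO 0.2%, 3 days. Total ATP read by CellTiter-Glo as cell-number surrogate. % growth inhibition vs control wells; IC50 by 4-parameter fit; mean of two experiments.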

TGF-beta receptor type-1 = target: T2, TGF-beta receptor type-1 (Homo sapiens, UniProt P36897); assay: Inhibition of ALK5
T2 sequence (P36897 whole entry): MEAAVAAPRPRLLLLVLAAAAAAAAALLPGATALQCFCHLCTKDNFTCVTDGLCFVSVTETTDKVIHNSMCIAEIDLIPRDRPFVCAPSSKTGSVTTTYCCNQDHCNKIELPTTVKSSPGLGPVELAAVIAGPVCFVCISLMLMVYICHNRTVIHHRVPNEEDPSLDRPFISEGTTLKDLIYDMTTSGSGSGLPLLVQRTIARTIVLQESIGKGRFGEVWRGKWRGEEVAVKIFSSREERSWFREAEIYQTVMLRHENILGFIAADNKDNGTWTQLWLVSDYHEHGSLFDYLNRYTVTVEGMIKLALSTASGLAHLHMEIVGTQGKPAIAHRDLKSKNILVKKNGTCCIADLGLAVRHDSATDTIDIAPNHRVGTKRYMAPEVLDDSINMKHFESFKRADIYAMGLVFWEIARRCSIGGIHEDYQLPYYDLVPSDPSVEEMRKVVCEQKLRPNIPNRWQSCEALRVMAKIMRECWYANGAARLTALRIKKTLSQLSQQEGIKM

Activin receptor type-2B = Activin receptor type-2B (Homo sapiens, UniProt Q13705); assay: Inhibition of ACTR-2B
[3] = target: Tyrosine-protein kinase BTK (Homo sapiens, UniProt Q06187); assay: Inhibition of Btk
[4] = target: Tyrosine-protein kinase Lck (Homo sapiens, UniProt P06239); assay: Inhibition of Lck
[5] = target: Receptor tyrosine-protein kinase erbB-4 (Homo sapiens, UniProt Q15303); assay: Inhibition of ErbB4
[6] = target: Tyrosine-protein kinase Lyn (Homo sapiens, UniProt P07948); assay: Inhibition of Lyn
HFF = assay: Antiproliferative activity against HFF after 3 days by CellTiter-Glo assay; format: cell-based; settings: Homo sapiens, 72 h

T1 sequence (P15056 2-766 V600E limits assumed): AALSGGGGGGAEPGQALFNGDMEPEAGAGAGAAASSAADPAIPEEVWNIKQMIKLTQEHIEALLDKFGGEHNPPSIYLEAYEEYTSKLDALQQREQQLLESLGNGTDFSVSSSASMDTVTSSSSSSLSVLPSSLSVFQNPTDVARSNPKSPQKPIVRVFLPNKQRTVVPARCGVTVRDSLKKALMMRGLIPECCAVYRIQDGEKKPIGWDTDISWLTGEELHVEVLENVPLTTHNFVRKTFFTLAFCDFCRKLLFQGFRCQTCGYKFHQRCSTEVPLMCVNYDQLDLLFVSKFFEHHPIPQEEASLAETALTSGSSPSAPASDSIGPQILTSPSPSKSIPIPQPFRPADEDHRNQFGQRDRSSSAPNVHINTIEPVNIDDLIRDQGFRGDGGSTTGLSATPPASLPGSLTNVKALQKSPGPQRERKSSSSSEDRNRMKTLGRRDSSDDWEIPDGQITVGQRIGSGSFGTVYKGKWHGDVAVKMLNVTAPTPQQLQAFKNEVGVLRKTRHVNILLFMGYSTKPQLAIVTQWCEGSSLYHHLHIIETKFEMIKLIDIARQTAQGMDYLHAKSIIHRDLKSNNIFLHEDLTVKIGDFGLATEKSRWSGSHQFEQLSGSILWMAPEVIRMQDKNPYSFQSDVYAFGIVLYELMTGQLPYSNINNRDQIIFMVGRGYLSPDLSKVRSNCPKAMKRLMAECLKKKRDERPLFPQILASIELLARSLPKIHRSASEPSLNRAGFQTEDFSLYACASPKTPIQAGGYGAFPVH
Chain of Tyrosine-protein kinase Lyn (P07948 whole entry): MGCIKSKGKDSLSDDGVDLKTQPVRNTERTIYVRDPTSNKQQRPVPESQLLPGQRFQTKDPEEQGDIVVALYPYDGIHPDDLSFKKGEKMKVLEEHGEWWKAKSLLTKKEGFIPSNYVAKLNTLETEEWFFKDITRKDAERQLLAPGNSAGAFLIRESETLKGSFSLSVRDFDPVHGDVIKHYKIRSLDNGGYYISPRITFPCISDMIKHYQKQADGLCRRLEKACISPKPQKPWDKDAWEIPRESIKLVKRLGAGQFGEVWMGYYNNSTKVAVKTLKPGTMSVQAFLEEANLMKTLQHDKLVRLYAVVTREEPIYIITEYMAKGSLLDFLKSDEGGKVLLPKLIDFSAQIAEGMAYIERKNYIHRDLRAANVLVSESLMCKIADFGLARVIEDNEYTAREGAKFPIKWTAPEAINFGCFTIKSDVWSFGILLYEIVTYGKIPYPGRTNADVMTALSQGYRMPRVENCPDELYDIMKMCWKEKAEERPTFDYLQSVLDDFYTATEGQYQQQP
Chain of Receptor tyrosine-protein kinase erbB-4 (Q15303 whole entry): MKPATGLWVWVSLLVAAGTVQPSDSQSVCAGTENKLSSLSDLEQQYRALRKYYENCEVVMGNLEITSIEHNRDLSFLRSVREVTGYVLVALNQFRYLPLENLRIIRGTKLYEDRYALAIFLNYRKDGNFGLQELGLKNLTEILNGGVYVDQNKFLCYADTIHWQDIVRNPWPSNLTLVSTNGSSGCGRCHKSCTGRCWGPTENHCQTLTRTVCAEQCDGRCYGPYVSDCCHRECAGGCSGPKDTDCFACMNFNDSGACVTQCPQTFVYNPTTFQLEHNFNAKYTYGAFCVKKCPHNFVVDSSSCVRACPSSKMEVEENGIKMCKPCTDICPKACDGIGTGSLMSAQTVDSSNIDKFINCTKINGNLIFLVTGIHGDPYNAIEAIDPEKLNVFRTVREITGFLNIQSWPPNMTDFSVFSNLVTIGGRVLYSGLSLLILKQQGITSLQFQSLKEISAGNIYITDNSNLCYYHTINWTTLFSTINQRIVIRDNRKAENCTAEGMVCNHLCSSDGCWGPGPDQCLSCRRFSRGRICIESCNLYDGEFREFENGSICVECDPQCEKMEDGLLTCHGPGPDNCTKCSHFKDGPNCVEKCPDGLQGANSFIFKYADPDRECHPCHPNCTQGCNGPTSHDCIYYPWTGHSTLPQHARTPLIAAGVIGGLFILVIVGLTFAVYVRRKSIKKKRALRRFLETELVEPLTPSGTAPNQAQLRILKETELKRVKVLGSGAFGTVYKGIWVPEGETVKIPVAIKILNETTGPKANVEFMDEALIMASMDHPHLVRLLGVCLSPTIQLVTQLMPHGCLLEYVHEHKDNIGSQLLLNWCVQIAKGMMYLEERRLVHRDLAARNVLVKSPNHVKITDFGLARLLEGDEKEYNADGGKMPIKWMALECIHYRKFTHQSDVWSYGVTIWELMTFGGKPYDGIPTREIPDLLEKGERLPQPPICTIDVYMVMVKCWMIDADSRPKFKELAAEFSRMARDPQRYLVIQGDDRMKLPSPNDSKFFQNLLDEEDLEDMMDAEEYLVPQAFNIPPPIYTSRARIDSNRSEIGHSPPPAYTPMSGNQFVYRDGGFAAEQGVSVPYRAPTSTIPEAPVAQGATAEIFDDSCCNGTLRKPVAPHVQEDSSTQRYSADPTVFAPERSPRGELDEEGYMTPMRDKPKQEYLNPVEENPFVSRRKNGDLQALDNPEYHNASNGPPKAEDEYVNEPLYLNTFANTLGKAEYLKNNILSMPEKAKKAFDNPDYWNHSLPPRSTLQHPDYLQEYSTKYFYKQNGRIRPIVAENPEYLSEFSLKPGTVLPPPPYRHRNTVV
Chain of Tyrosine-protein kinase Lck (P06239 whole entry): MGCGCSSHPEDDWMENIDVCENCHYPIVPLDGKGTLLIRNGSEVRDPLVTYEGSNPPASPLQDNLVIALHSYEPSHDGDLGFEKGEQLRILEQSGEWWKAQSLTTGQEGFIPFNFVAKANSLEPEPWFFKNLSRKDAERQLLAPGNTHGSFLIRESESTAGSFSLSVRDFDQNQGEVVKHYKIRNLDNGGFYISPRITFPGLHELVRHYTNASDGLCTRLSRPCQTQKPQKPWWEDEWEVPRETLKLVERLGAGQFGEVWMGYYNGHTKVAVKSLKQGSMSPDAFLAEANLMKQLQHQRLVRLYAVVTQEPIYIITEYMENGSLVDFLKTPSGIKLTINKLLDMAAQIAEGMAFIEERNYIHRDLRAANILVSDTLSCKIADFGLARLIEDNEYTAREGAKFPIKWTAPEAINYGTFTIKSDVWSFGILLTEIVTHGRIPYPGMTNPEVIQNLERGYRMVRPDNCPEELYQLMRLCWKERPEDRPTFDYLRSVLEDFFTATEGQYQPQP
Chain of Activin receptor type-2B (Q13705 whole entry): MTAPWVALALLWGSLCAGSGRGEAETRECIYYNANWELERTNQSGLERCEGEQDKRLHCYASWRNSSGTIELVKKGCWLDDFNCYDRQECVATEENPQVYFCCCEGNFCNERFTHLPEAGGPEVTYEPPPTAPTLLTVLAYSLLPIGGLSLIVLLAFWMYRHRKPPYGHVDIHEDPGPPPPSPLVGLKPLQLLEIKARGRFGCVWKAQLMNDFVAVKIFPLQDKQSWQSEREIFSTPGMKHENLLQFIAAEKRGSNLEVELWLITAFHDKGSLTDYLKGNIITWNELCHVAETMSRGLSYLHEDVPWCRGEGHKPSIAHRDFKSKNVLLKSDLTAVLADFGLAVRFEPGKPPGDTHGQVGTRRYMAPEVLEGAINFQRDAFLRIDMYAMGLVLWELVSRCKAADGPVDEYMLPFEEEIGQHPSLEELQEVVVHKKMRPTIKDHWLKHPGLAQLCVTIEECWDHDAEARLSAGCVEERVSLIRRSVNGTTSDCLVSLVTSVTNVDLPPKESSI
Chain of Tyrosine-protein kinase BTK (Q06187 whole entry): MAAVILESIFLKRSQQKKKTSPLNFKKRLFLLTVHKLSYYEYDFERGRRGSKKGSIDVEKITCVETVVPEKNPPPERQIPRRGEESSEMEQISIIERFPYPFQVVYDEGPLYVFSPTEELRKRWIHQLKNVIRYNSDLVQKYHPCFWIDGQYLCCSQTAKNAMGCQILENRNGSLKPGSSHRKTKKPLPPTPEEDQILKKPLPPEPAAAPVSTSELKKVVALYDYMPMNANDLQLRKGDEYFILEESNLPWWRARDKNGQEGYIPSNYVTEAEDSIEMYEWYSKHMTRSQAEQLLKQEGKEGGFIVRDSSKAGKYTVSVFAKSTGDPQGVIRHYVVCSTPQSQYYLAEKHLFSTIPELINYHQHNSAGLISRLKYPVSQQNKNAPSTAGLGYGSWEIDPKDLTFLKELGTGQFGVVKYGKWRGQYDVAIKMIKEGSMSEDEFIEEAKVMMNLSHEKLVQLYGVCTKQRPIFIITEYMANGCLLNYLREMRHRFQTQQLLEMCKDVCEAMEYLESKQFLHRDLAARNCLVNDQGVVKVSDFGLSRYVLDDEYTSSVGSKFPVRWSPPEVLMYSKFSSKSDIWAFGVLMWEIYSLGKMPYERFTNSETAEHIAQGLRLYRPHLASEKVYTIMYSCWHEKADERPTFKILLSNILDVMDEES

Compound	IC50 [1]	EC50 [2]	EC50 (SK-MEL-28; Homo sapiens, SK-MEL-28, 72 h)	other results
CN1CCc2ccc(Nc3nccc(-c4c(-c5cccc(C(=O)Nc6c(F)cccc6F)c5)nc5ccccn45)n3)cc2C1	12 nM	> 2200 nM	–	–
CN1CCc2ccc(Nc3nccc(-c4c(-c5cccc(NC(=O)Nc6c(F)cccc6F)c5)nc5ccccn45)n3)cc2C1	5 nM	> 20000 nM	6340 nM	–
CN1CCc2ccc(Nc3nccc(-c4c(-c5cccc(NC(=O)c6c(F)cccc6F)c5)nc5ccccn45)n3)cc2C1	9 nM	> 10000 nM	5320 nM	–
CN1CCc2ccc(Nc3nccc(-c4c(-c5cccc(NS(=O)(=O)c6ccccc6)c5)nc5ccccn45)n3)cc2C1	132 nM	99 nM	1110 nM	–
CC(C)c1nc(-c2cccc(NC(=O)c3c(F)cccc3F)c2)c(-c2ccnc(Nc3ccc4c(c3)CN(C)CC4)n2)s1	4 nM	580 nM	2750 nM	–
CC(C)c1nc(-c2cccc(NS(=O)(=O)c3ccccc3)c2)c(-c2ccnc(Nc3ccc4c(c3)CN(C)CC4)n2)s1	12 nM	52 nM	287 nM	–
CC(=O)N1CCN(c2ccc(Nc3nccc(-c4sc(C(C)C)nc4-c4cccc(NS(=O)(=O)c5ccccc5)c4)n3)cn2)CC1	3.6 nM	7 nM	24 nM	–
CCc1nc(-c2cccc(N(C)S(=O)(=O)c3ccccc3)c2)c(-c2ccnc(Nc3ccc(N4CCN(C(C)=O)CC4)nc3)n2)s1	1970 nM	4730 nM	8620 nM	–
CCc1nc(-c2cccc(CS(=O)(=O)c3ccccc3)c2)c(-c2ccnc(Nc3ccc(N4CCN(C(C)=O)CC4)nc3)n2)s1	1360 nM	> 20000 nM	11100 nM	–
CC(=O)N1CCN(c2ccc(Nc3nccc(-c4sc(C(C)C)nc4-c4cccc(NS(=O)(=O)c5ccccc5F)c4)n3)cn2)CC1	0.6 nM	4 nM	4 nM	–
CC(=O)N1CCN(c2ccc(Nc3nccc(-c4sc(C(C)C)nc4-c4cccc(NS(=O)(=O)c5cccc(F)c5)c4)n3)cn2)CC1	0.8 nM	10 nM	8 nM	–
CC(=O)N1CCN(c2ccc(Nc3nccc(-c4sc(C(C)C)nc4-c4cccc(NS(=O)(=O)c5ccc(F)cc5)c4)n3)cn2)CC1	9.5 nM	9 nM	69 nM	–
CC(=O)N1CCN(c2ccc(Nc3nccc(-c4sc(C(C)C)nc4-c4cccc(NS(=O)(=O)c5cccc(Cl)c5)c4)n3)cn2)CC1	34 nM	21 nM	85 nM	–
CC(=O)N1CCN(c2ccc(Nc3nccc(-c4sc(C(C)C)nc4-c4cccc(NS(=O)(=O)c5cc(F)ccc5F)c4)n3)cn2)CC1	0.6 nM	8 nM	8 nM	–
CC(=O)N1CCN(c2ccc(Nc3nccc(-c4sc(C(C)C)nc4-c4cccc(NS(=O)(=O)c5c(F)cccc5F)c4)n3)cn2)CC1	1.3 nM	10 nM	12 nM	–
CC(C)c1nc(-c2cccc(NS(=O)(=O)c3c(F)cccc3F)c2)c(-c2ccnc(Nc3ccc(N4CCOCC4)nc3)n2)s1	1.2 nM	7 nM	6 nM	–
CC(C)c1nc(-c2cccc(NS(=O)(=O)c3c(F)cccc3F)c2F)c(-c2ccnc(Nc3ccc(N4CCOCC4)nc3)n2)s1	0.5 nM	11 nM	8 nM	–
CC(C)c1nc(-c2cc(F)cc(NS(=O)(=O)c3c(F)cccc3F)c2)c(-c2ccnc(Nc3ccc(N4CCOCC4)nc3)n2)s1	0.9 nM	24 nM	14 nM	–
CC(C)c1nc(-c2ccc(F)c(NS(=O)(=O)c3c(F)cccc3F)c2)c(-c2ccnc(Nc3ccc(N4CCOCC4)nc3)n2)s1 [listing 1 of 2 here]	3.8 nM	23 nM	–	IC50 (TGF-beta receptor type-1): 10 nM; IC50 (Activin receptor type-2B): 10 nM; IC50 [3]: 10 nM; IC50 [4]: 10 nM; IC50 [5]: 10 nM; EC50 (SK-MEL-28; sk-mel-28): 47 nM; IC50 [6]: 10 nM
CC(C)c1nc(-c2ccc(F)c(NS(=O)(=O)c3c(F)cccc3F)c2)c(-c2ccnc(Nc3ccc(N4CCOCC4)nc3)n2)s1 [listing 2 of 2 here]	–	–	52 nM	EC50 (HFF): 15600 nM

— ChEMBL document CHEMBL1806396, “Development of potent B-RafV600E inhibitors containing an arylsulfonamide headgroup” (Bioorg Med Chem Lett, 2011)
